# Reference: article PMC4241044 (Journal of Clinical Pharmacology, 2014)
# Where two headings read alike, the source gives them in different places. Marks after values point to notes of the source that are not given here.
# Key:
# [1] = type: in vivo, human; conditions: for AUC(0-inf) / Cmax / Vd/F / Tmax / half-life: human, plasma, oral; for Tmax: median (minimum–maximum); for half-life: t½; for increase in AUC∞ / increase in Cmax: compared with normal renal function; for DNAUC∞ (dose-normalized AUC∞) / DNCmax (dose-normalized Cmax): dose-normalized to 10 mg
# Safety and tolerability = type: in vivo, human
# In short: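 Monitoring was continuous and covered bleeding events and other treatment-emergent adverse events, with severity and relation to study drugs. Vital signs, ECG, haematology, clinical chemistry, PT/aPTT and urinalysis were checked, plus regular physical examinations. Subjects were grouped by Cockcroft–Gault CLCR. […] Analysis included all subjects receiving ≥1 study-drug dose.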
# [2] = 2.5–10 mg dose range under fasting conditions and 10–20 mg dose range under fed conditions; ref previous Phase I studies; cited from earlier work
# Factor Xa activity = Factor Xa activity (Homo sapiens, UniProt P00742); experiment: Factor Xa inhibition in plasma; type: in vivo
# Sequence of Factor Xa activity (P00742 235-488 limits assumed): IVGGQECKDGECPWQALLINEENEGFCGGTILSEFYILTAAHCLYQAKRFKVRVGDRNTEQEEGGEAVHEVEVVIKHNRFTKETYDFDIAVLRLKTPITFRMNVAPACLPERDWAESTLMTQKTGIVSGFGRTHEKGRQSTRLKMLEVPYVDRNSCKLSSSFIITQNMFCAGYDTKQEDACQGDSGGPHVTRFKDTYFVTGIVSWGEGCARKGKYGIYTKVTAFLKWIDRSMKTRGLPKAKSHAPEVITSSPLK
# Sequence of Factor Xa activity (P00742 41-179 partner limits assumed): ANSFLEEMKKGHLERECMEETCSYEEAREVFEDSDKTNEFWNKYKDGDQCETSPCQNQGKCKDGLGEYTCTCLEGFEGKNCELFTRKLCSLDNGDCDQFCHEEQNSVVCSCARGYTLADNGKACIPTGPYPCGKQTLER
# [3] = cited from earlier work
# [4] = steady-state erythromycin; previous Phase I drug–drug interaction study; cited from earlier work
# [5] = Rivaroxaban urine pharmacokinetics; type: in vivo, human; conditions: arithmetic mean (SD); for CL renal: human, urine and plasma, oral, CLR, renal clearance
# [6] = previous study, cited from earlier work
# prothrombin time (PT) = experiment: Prothrombin time prolongation in plasma; type: in vivo, human
# In short: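 Subjects were grouped by mean of two Cockcroft–Gault CLCR estimates: ≥80 (normal), 50–79 (mild) and 30–49 mL/min (moderate). […] PT blood was drawn at −1 h (baseline) and 0.5–48 h post-dose. […] Log-transformed geometric mean ratios with 90% CI; completers only.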
# [7] = Erythromycin trough plasma concentrations, attainment of steady state; type: in vivo, human; conditions: erythromycin 500 mg tid, visual inspection
# In short: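 Erythromycin 500 mg tid was given for 6 days in treatment periods 2 and 3. Trough plasma was sampled before the morning erythromycin dose on days 2–6 and on the morning of day 7, then stored frozen. Assay was LC/MS/MS after methanol protein precipitation, on a reverse-phase column at 40 °C. Steady state was judged visually from concentration–time plots.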
# [8] = Mild RI, rivaroxaban 10 mg + erythromycin 500 mg tid
# [9] = Moderate RI, rivaroxaban 10 mg + erythromycin 500 mg tid
# [10] = 10 mg, geometric mean, Normal RF, rivaroxaban 10 mg
# [11] = 10 mg, rivaroxaban 10 mg, mild renal impairment, arithmetic mean (SD)
# [12] = rivaroxaban 5 mg + erythromycin 500 mg tid, mild renal impairment, arithmetic mean (SD)
# [13] = rivaroxaban 5 mg + erythromycin 500 mg tid, moderate renal impairment, arithmetic mean (SD)
# [14] = rivaroxaban 10 mg + erythromycin 500 mg tid, normal renal function, arithmetic mean (SD)
# [15] = rivaroxaban 10 mg + erythromycin 500 mg tid, moderate renal impairment, arithmetic mean (SD)
# [16] = rivaroxaban 5 mg + erythromycin 500 mg tid, mild renal impairment
# [17] = rivaroxaban 10 mg + erythromycin 500 mg tid, moderate renal impairment
# [18] = mild renal impairment, rivaroxaban 10 mg with steady-state erythromycin, rivaroxaban 10 mg alone
# [19] = mild renal impairment, rivaroxaban 10 mg
# [20] = moderate renal impairment, rivaroxaban 10 mg with steady-state erythromycin, rivaroxaban 10 mg alone
# [21] = moderate renal impairment, rivaroxaban 10 mg
# [22] = mild renal impairment vs normal renal function, rivaroxaban 10 mg
# [23] = moderate renal impairment vs normal renal function, rivaroxaban 10 mg
# [24] = normal renal function, rivaroxaban 10 mg + erythromycin vs rivaroxaban alone
# [25] = rivaroxaban 5 mg + erythromycin 500 mg tid, moderate renal impairment
# [26] = rivaroxaban 10 mg + erythromycin 500 mg tid, mild renal impairment
# [27] = rivaroxaban 10 mg + erythromycin 500 mg tid, normal renal function
compound,measurement,setting,value
"O=C(NC[C@H]1CN(c2ccc(N3CCOCC3=O)cc2)C(=O)O1)c1ccc(Cl)s1 [Rivaroxaban, rivaroxaban]","AUC∞, geometric mean",[1]; [8],"3,078.7 ng · h/mL"
same,"Cmax, geometric mean",[1]; [8],277.2 ng/mL
same,"Cmax, geometric mean",[1]; [9],292.42 ng/mL
same,"AUC∞, geometric mean","[1]; Moderate RI, rivaroxaban 10 mg + erythromycin 500 mg tid, n = 7","3,475.5 ^a ng · h/mL"
same,"Cmax, geometric mean","[1]; Normal RF, rivaroxaban 10 mg",178.17 ng/mL
same,AUC(0-inf),"[1]; 10 mg, geometric mean, Mild RI, rivaroxaban 10 mg",2000 ng·h/mL
same,AUC(0-inf),"[1]; 10 mg, geometric mean, Moderate RI, rivaroxaban 10 mg",2040 ng·h/mL
same,AUC(0-inf),[1]; [10],1750 ng·h/mL
same,AUC(0-inf),[1]; [11],2020 ng·h/mL
same,Cmax,[1]; [10],178 ng/mL
same,Vd/F,[1]; [11],77.3 L
same,Tmax,"[1]; 10 mg, rivaroxaban 10 mg, mild renal impairment",3 h
same,Tmax,"[1]; 10 mg, rivaroxaban 10 mg, moderate renal impairment",3 h
same,half-life,[1]; [11],9.9 h
same,AUC(0-inf),[1]; [12],1970 ng·h/mL
same,AUC(0-inf),[1]; [13],1980 ng·h/mL
same,AUC(0-inf),[1]; [14],2470 ng·h/mL
same,Cmax,[1]; [15],323 ng/mL
same,Cmax,[1]; [14],256 ng/mL
same,Vd/F,[1]; [12],37.5 L
same,Vd/F,"[1]; rivaroxaban 10 mg + erythromycin 500 mg tid, mild renal impairment, arithmetic mean (SD)",46 L
same,Vd/F,[1]; [15],40.9 L
same,Vd/F,[1]; [14],44.2 L
same,Tmax,[1]; [16],3 h
same,Tmax,[1]; [17],3 h
same,half-life,[1]; [13],10 h
same,increase in AUC∞,[1]; [18],approximately 76%
same,increase in Cmax,[1]; [18],~56%
same,increase in AUC∞,[1]; [19],approximately 15%
same,increase in Cmax,[1]; [19],~23%
same,increase in AUC∞,[1]; [20],~99%
same,increase in Cmax,[1]; [20],~64%
same,increase in AUC∞,[1]; [21],approximately 17%
same,increase in Cmax,[1]; [21],~36%
same,DNAUC∞ (dose-normalized AUC∞),[1]; [12],"3,935 (1,671) ng · h/mL"
same,DNCmax (dose-normalized Cmax),[1]; [12],358 (109) ng/mL
same,DNAUC∞ (dose-normalized AUC∞),[1]; [13],"3,961 (1,020) ng · h/mL"
same,DNCmax (dose-normalized Cmax),[1]; [13],329 (104) ng/mL
same,subjects reporting bleeding events,"Safety and tolerability; 1 NRF, 3 moderate RI, all mild in intensity, of 29 enrolled",Four
same,tolerability,"Safety and tolerability; single dose 5 mg or 10 mg, regardless of renal function and erythromycin co-administration",well tolerated
same,dose proportionality (based on AUC),[2],dose-proportional
same,"Factor Xa inhibition AUC0–48h, geometric mean",Factor Xa activity; [9],842.3
same,"Factor Xa inhibition Emax, geometric mean",Factor Xa activity; [9],53.61
same,"Factor Xa inhibition AUC0–48h, geometric mean","Factor Xa activity; Normal RF, rivaroxaban 10 mg",593.43
same,"Factor Xa inhibition Emax, geometric mean","Factor Xa activity; Normal RF, rivaroxaban 10 mg",39.38
same,increase in Factor Xa inhibition AUC0–48h,Factor Xa activity; [22],approximately 16%
same,increase in Factor Xa inhibition Emax,Factor Xa activity; [22],~17%
same,increase in Factor Xa inhibition AUC0–48h,Factor Xa activity; [23],approximately 3%
same,increase in Factor Xa inhibition Emax,Factor Xa activity; [23],~17%
same,Factor Xa inhibition AUC0–48h lower by,Factor Xa activity; [24],approximately 8%
same,increase in Factor Xa inhibition Emax,Factor Xa activity; [24],approximately 18%
same,dose metabolized via CYP2J2,[3],14%
same,dose metabolized via CYP3A4/3A5,[3],approximately 18%
same,dose metabolized via CYP-independent hydrolysis,[3],14%
same,drug excreted unchanged by the kidneys,[3],approximately 36%
same,fraction of the absorbed dose hepatically metabolized,"[3]; via CYP3A4/3A5, CYP2J2 and CYP-independent mechanisms",approximately two-thirds
same,fraction of the absorbed dose eliminated as unchanged drug in the urine,[3]; via P-gp-mediated and ABCG2-mediated secretion,third
same,increase in AUC∞,[4],approximately 34%
same,increase in Cmax,[4],approximately 34%
same,CL renal,[5]; [16],15.9 mL/min
same,CL renal,[5]; [25],9.25 mL/min
same,CL renal,[5]; [26],19.2 mL/min
same,CL renal,[5]; [17],13.3 mL/min
same,CL renal,[5]; [27],34.3 mL/min
same,"Ae, cumulative amount excreted into the urine over 48 hours",[5]; [16],1.56 (0.692) mg
same,"Ae, cumulative amount excreted into the urine over 48 hours",[5]; [25],1.04 (0.531) mg
same,"Ae, cumulative amount excreted into the urine over 48 hours",[5]; [26],3.29 (0.893) mg
same,"Ae, cumulative amount excreted into the urine over 48 hours",[5]; [17],2.74 (1.10) mg
same,"Ae, cumulative amount excreted into the urine over 48 hours",[5]; [27],4.80 (0.851) mg
same,"Ae, cumulative amount excreted into the urine over 48 hours","[5]; rivaroxaban 10 mg, mild renal impairment",2.49 (0.697) ^a mg
same,"Ae, cumulative amount excreted into the urine over 48 hours","[5]; rivaroxaban 10 mg, moderate renal impairment",1.30 (0.654) mg
same,"Ae, cumulative amount excreted into the urine over 48 hours","[5]; rivaroxaban 10 mg, normal renal function",3.51 (0.773) mg
same,increase in AUC∞,[6]; mild renal impairment vs normal renal function,approximately 44%
same,increase in AUC∞,[6]; moderate renal impairment vs normal renal function,~52%
same,"Prothrombin time AUC0–48h, geometric mean",prothrombin time (PT); [8],118.7
same,"Prothrombin time Emax, geometric mean",prothrombin time (PT); [8],9.85
same,"Prothrombin time AUC0–48h, geometric mean",prothrombin time (PT); [9],115.1
same,"Prothrombin time Emax, geometric mean",prothrombin time (PT); [9],10.02
same,"Prothrombin time AUC0–48h, geometric mean","prothrombin time (PT); Normal RF, rivaroxaban 10 mg",67.82
same,"Prothrombin time Emax, geometric mean","prothrombin time (PT); Normal RF, rivaroxaban 10 mg",8.24
same,increase in PT Emax,prothrombin time (PT); [22],~5%
same,change in PT AUC0–48h,prothrombin time (PT); [23],did not seem to change significantly
same,change in PT Emax,prothrombin time (PT); [23],did not seem to change significantly
same,increase in PT AUC0–48h,prothrombin time (PT); [24],approximately 22%
same,increase in PT Emax,prothrombin time (PT); [24],~10%
CC[C@H]1OC(=O)[C@H](C)[C@@H](O[C@H]2C[C@@](C)(OC)[C@@H](O)[C@H](C)O2)[C@H](C)[C@@H](O[C@@H]2O[C@H](C)C[C@H](N(C)C)[C@H]2O)[C@](C)(O)C[C@@H](C)C(=O)[C@H](C)[C@@H](O)[C@]1(C)O [erythromycin],attainment of steady-state plasma concentrations,[7],obtained by the morning of day 5
